# Experimental data reported in ChEMBL document CHEMBL2016529, “Synthesis and biological evaluation of novel potent angiotensin II receptor antagonists with anti-hypertension effect” (Bioorg Med Chem, 2012).
# Active and inactive are the calls of the source. No cut-off for these calls is given here.
# How the values were obtained:
# Rattus norvegicus [1] = assay: Toxicity in rat spontaneous hypertensive model assessed as effect on heart rate at 15 mg/kg, po; type: organism-based; design: dose 15 mg/kg, route oral; settings: in vivo
# Outline: (§1)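 Male spontaneously hypertensive rats, randomized into groups of ten. Compound suspended in 0.5% sodium carboxymethyl cellulose and given orally once at 15 or 30 mg/kg. Negative controls received the same volume of vehicle, and valsartan and irbesartan at equal doses served as positive controls. Blood pressure (SBP, DBP) and heart rate were monitored over 0–10 h after dosing with a biological signal analysis system.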
# Rattus norvegicus [2] = assay: Toxicity in rat spontaneous hypertensive model assessed as effect on heart rate at 30 mg/kg, po; type: organism-based; design: dose 30 mg/kg, route oral; settings: in vivo; outline: as §1
# Rattus norvegicus [3] = assay: Antihypertensive activity in rat spontaneous hypertensive model assessed as reduction in diastolic blood pressure at 30 mg/kg, po up to 10 hrs; type: functional, organism-based; design: dose 30 mg/kg; settings: Artery; outline: as §1
# Rattus norvegicus [4] = assay: Antihypertensive activity in rat spontaneous hypertensive model assessed as reduction in diastolic blood pressure at 15 mg/kg, po up to 10 hrs; type: functional, organism-based; design: dose 15 mg/kg; settings: Artery; outline: as §1
# Rattus norvegicus [5] = assay: Antihypertensive activity in rat spontaneous hypertensive model assessed as reduction in systolic blood pressure at 15 mg/kg, po up to 10 hrs; type: functional, organism-based; design: dose 15 mg/kg; settings: Artery; outline: as §1
# Rattus norvegicus [6] = organism: Rattus norvegicus; assay: (§2) Displacement of [I125]angiotensin2 from AT1 receptor in Sprague-Dawley rat VSMC after 2.5 hrs by gamma spectrophotometry
# Outline: (§3)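 Smooth muscle cells from rat aorta were isolated by collagenase digestion (1 h, 37 °C) and grown in DMEM with 15% FBS. Quiescent, confluent monolayers were incubated in PBS with 0.1 nM 125I-Ang II and compound at final 1×10^-12 to 1×10^-6 M for 2.5 h at 4 °C. Nonspecific binding was defined with 1×10^-6 M competitor. Cells were washed three times, lysed in 0.1 M NaOH, and bound radioactivity was gamma counted.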
# [7] = as §2; outline: as §3
# Rattus norvegicus [8] = assay: Antihypertensive activity in rat spontaneous hypertensive model assessed as time of maximum effect on diastolic blood pressure at 30 mg/kg, po; type: functional, Artery; outline: as §1
# Rattus norvegicus [9] = assay: Antihypertensive activity in rat spontaneous hypertensive model assessed as reduction in systolic blood pressure at 30 mg/kg, po up to 10 hrs; type: functional, organism-based; design: dose 30 mg/kg; settings: Artery; outline: as §1
# Rattus norvegicus [10] = assay: Antihypertensive activity in rat spontaneous hypertensive model assessed as time of maximum effect on systolic blood pressure at 30 mg/kg, po; type: functional, Artery; outline: as §1
# [11] = Acute toxicity in intragastrically dosed ICR rat; type: organism-based; settings: in vivo, po
# Outline: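 ICR rats (6–8 weeks, individually weighed) dosed intragastrically at 1000.0–5000.0 mg/kg (six dose levels); daily survival over 14 days. LD50 with 95% confidence limits obtained by logistic regression (GLM) curve fitting of 14-day mortality data.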
# Rattus norvegicus [12] = assay: Acute toxicity in ICR rat assessed as hypokinetic beginning at 1710 mg/kg, administered intragastrically after 5 hrs; type: organism-based; design: dose 1710 mg/kg, route intragastric; settings: in vivo, po
# Outline: (§4)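 Normal ICR rats, 6–8 weeks, weighed individually; single intragastric doses of 5000.0, 3823.6, 2924.0, 2236.1, 1710.0 or 1000.0 mg/kg. Survival checked daily for two weeks. Animals observed continuously for physical signs of toxicity (skin changes, mobility, aggressiveness, respiratory movements). Survivors dissected at the end and organs examined for pathological changes.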
# [13] = Acute toxicity in ICR rat assessed as mortality at 1000 mg/kg, administered intragastrically after 14 days relative to control; type: organism-based; design: dose 1000 mg/kg, route intragastric; settings: in vivo, po, read-out: Activity; outline: as §4
# Rattus norvegicus [14] = assay: Acute toxicity in ICR rat assessed as weight loss at 1710 mg/kg, administered intragastrically after 2 weeks; type: organism-based; design: dose 1710 mg/kg, route intragastric; settings: in vivo, po, 336 h; outline: as §4
# Rattus norvegicus [15] = assay: Acute toxicity in ICR rat assessed as hypokinetic beginning at 5000 mg/kg, administered intragastrically after 5 hrs; type: organism-based; design: dose 5000 mg/kg, route intragastric; settings: in vivo, po; outline: as §4
# [16] = Acute toxicity in ICR rat assessed as mortality at 1710 mg/kg, administered intragastrically after 14 days relative to control; type: organism-based; design: dose 1710 mg/kg, route intragastric; settings: in vivo, po, read-out: Activity; outline: as §4
# Rattus norvegicus [17] = assay: Acute toxicity in ICR rat assessed as weight loss at 2236.1 mg/kg, administered intragastrically after 2 weeks; type: organism-based; design: dose 2236.1 mg/kg, route intragastric; settings: in vivo, po, 336 h; outline: as §4
# Rattus norvegicus [18] = assay: Acute toxicity in ICR rat assessed as weight loss at 5000 mg/kg, administered intragastrically after 2 weeks; type: organism-based; design: dose 5000 mg/kg, route intragastric; settings: in vivo, po, 336 h; outline: as §4
# Rattus norvegicus [19] = assay: Acute toxicity in ICR rat assessed as weight loss at 3823.6 mg/kg, administered intragastrically after 2 weeks; type: organism-based; design: dose 3823.6 mg/kg, route intragastric; settings: in vivo, po, 336 h; outline: as §4
# Rattus norvegicus [20] = assay: Acute toxicity in ICR rat assessed as hypokinetic beginning at 3823.6 mg/kg, administered intragastrically after 5 hrs; type: organism-based; design: dose 3823.6 mg/kg, route intragastric; settings: in vivo, po; outline: as §4
# [21] = Acute toxicity in ICR rat assessed as mortality at 5000 mg/kg, administered intragastrically after 14 days relative to control; type: organism-based; design: dose 5000 mg/kg, route intragastric; settings: in vivo, po, read-out: Activity; outline: as §4
# Rattus norvegicus [22] = assay: Acute toxicity in ICR rat assessed as weight loss at 1000 mg/kg, administered intragastrically after 2 weeks; type: organism-based; design: dose 1000 mg/kg, route intragastric; settings: in vivo, po, 336 h; outline: as §4
# [23] = Acute toxicity in ICR rat assessed as mortality at 3823.6 mg/kg, administered intragastrically after 14 days relative to control; type: organism-based; design: dose 3823.6 mg/kg, route intragastric; settings: in vivo, po, read-out: Activity; outline: as §4
# Rattus norvegicus [24] = assay: Acute toxicity in ICR rat assessed as weight loss at 2924 mg/kg, administered intragastrically after 2 weeks; type: organism-based; design: dose 2924 mg/kg, route intragastric; settings: in vivo, po, 336 h; outline: as §4
# [25] = Acute toxicity in ICR rat assessed as mortality at 2924 mg/kg, administered intragastrically after 14 days relative to control; type: organism-based; design: dose 2924 mg/kg, route intragastric; settings: in vivo, po, read-out: Activity; outline: as §4
# Rattus norvegicus [26] = assay: Acute toxicity in ICR rat assessed as hypokinetic beginning at 2236.1 mg/kg, administered intragastrically after 5 hrs; type: organism-based; design: dose 2236.1 mg/kg, route intragastric; settings: in vivo, po; outline: as §4
# Rattus norvegicus [27] = assay: Acute toxicity in ICR rat assessed as hypokinetic beginning at 1000 mg/kg, administered intragastrically after 5 hrs; type: organism-based; design: dose 1000 mg/kg, route intragastric; settings: in vivo, po; outline: as §4
# Rattus norvegicus [28] = assay: Acute toxicity in ICR rat assessed as hypokinetic beginning at 2924 mg/kg, administered intragastrically after 5 hrs; type: organism-based; design: dose 2924 mg/kg, route intragastric; settings: in vivo, po; outline: as §4
# [29] = Acute toxicity in ICR rat assessed as mortality at 2236.1 mg/kg, administered intragastrically after 14 days relative to control; type: organism-based; design: dose 2236.1 mg/kg, route intragastric; settings: in vivo, po, read-out: Activity; outline: as §4
smiles,measurement,setting,value
CCCCC(=O)N(Cc1ccc(-c2ccccc2-c2nc(=O)o[nH]2)cc1)[C@H](C(=O)O)C(C)C,Activity,Rattus norvegicus [1],Non-toxic
same,Activity,Rattus norvegicus [2],Non-toxic
same,Activity,Rattus norvegicus [3],Active
same,Activity,Rattus norvegicus [4],Active
same,Activity,Rattus norvegicus [5],Active
same,inhibition,Rattus norvegicus [6],Dose-dependent effect
same,IC50,[7],9.82 nM
same,Ki,[7],6.65 nM
same,Time,Rattus norvegicus [8],3 h
same,Activity,Rattus norvegicus [9],Active
same,Time,Rattus norvegicus [10],3 h
CCCCC(=O)N(Cc1ccc(-c2ccccc2-c2nc(=O)o[nH]2)cc1)[C@@H](CC(C)C)C(=O)O,Activity,Rattus norvegicus [1],Non-toxic
same,Activity,Rattus norvegicus [2],Non-toxic
same,Activity,Rattus norvegicus [3],inactive
same,Activity,Rattus norvegicus [4],inactive
same,Activity,Rattus norvegicus [5],inactive
same,inhibition,Rattus norvegicus [6],Dose-dependent effect
same,IC50,[7],10.2 nM
same,Ki,[7],6.88 nM
same,Activity,Rattus norvegicus [9],inactive
CCCCC(=O)N(Cc1ccc(-c2ccccc2-c2nc(=O)o[nH]2)cc1)[C@@H](Cc1ccccc1)C(=O)O,Activity,Rattus norvegicus [1],Non-toxic
same,Activity,Rattus norvegicus [2],Non-toxic
same,Activity,Rattus norvegicus [3],inactive
same,Activity,Rattus norvegicus [4],inactive
same,Activity,Rattus norvegicus [5],inactive
same,inhibition,Rattus norvegicus [6],Dose-dependent effect
same,IC50,[7],18 nM
same,Ki,[7],12.2 nM
same,Activity,Rattus norvegicus [9],inactive
CCCC(=O)N(Cc1ccc(-c2ccccc2-c2nc(=O)o[nH]2)cc1)[C@@H](CC(C)C)C(=O)O,Activity,Rattus norvegicus [1],Non-toxic
same,Activity,Rattus norvegicus [2],Non-toxic
same,Activity,Rattus norvegicus [3],Active
same,Activity,Rattus norvegicus [4],Active
same,Activity,Rattus norvegicus [5],Active
same,inhibition,Rattus norvegicus [6],Dose-dependent effect
same,IC50,[7],36 nM
same,Ki,[7],24.3 nM
same,Time,Rattus norvegicus [8],3 h
same,Activity,Rattus norvegicus [9],Active
same,Time,Rattus norvegicus [10],3 h
CCC(=O)N(Cc1ccc(-c2ccccc2-c2nc(=O)o[nH]2)cc1)[C@H](C(=O)O)C(C)C,Activity,Rattus norvegicus [1],Non-toxic
same,Activity,Rattus norvegicus [2],Non-toxic
same,Activity,Rattus norvegicus [3],Active
same,Activity,Rattus norvegicus [4],Active
same,Activity,Rattus norvegicus [5],Active
same,inhibition,Rattus norvegicus [6],Dose-dependent effect
same,IC50,[7],1.6 nM
same,Ki,[7],1.03 nM
same,Time,Rattus norvegicus [8],3 h
same,Activity,Rattus norvegicus [9],Active
same,Time,Rattus norvegicus [10],3 h
CCCC(=O)N(Cc1ccc(-c2cc(F)ccc2-c2noc(=O)[nH]2)cc1)[C@H](C(=O)O)C(C)C,Activity,Rattus norvegicus [1],Non-toxic
same,Activity,Rattus norvegicus [2],Non-toxic
same,Activity,Rattus norvegicus [3],Active
same,inhibition,Rattus norvegicus [6],Dose-dependent effect
same,IC50,[7],20.8 nM
same,Ki,[7],14.1 nM
same,Time,Rattus norvegicus [8],3 h
same,Activity,Rattus norvegicus [9],Active
same,Time,Rattus norvegicus [10],3 h
CCCCC1=NC2(CCCC2)C(=O)N1Cc1ccc(-c2ccccc2-c2nnn[nH]2)cc1 [IRBESARTAN],Activity,Rattus norvegicus [1],Non-toxic
same,Activity,Rattus norvegicus [2],Non-toxic
same,Activity,Rattus norvegicus [3],Active
same,Activity,Rattus norvegicus [4],Active
same,Activity,Rattus norvegicus [5],Active
same,inhibition,Rattus norvegicus [6],Dose-dependent effect
same,IC50,[7],0.58 nM
same,Ki,[7],0.41 nM
same,Time,Rattus norvegicus [8],3 h
same,Activity,Rattus norvegicus [9],Active
same,Time,Rattus norvegicus [10],3 h
CCCCc1nc(Cl)c(CO)n1Cc1ccc(-c2ccccc2-c2nn[nH]n2)cc1 [LOSARTAN],LD50,[11],2250 mg/kg
CCCC(=O)N(Cc1ccc(-c2ccccc2-c2nc(=O)o[nH]2)cc1)[C@@H](Cc1ccccc1)C(=O)O,Activity,Rattus norvegicus [1],Non-toxic
same,Activity,Rattus norvegicus [2],Non-toxic
same,Activity,Rattus norvegicus [3],inactive
same,Activity,Rattus norvegicus [4],inactive
same,Activity,Rattus norvegicus [5],inactive
same,inhibition,Rattus norvegicus [6],Dose-dependent effect
same,IC50,[7],26.5 nM
same,Ki,[7],17.9 nM
same,Activity,Rattus norvegicus [9],inactive
CCCC(=O)N(Cc1ccc(-c2ccccc2-c2nc(=O)o[nH]2)cc1)[C@H](C(=O)O)C(C)C,Activity,Rattus norvegicus [12],Toxic
same,Activity,Rattus norvegicus [1],Non-toxic
same,mortality at 336 h,[13],0%
same,Activity,Rattus norvegicus [2],Non-toxic
same,Activity,Rattus norvegicus [14],Non-toxic
same,Activity,Rattus norvegicus [15],Toxic
same,Activity,Rattus norvegicus [3],Active
same,Activity,Rattus norvegicus [4],Active
same,Activity,Rattus norvegicus [5],Active
same,inhibition,Rattus norvegicus [6],Dose-dependent effect
same,IC50,[7],0.49 nM
same,Ki,[7],0.33 nM
same,mortality at 336 h,[16],30%
same,Activity,Rattus norvegicus [17],Non-toxic
same,Activity,Rattus norvegicus [18],Non-toxic
same,Time,Rattus norvegicus [8],3 h
same,Activity,Rattus norvegicus [19],Non-toxic
same,Activity,Rattus norvegicus [20],Toxic
same,LD50,[11],2320 mg/kg
same,mortality at 336 h,[21],100%
same,Activity,Rattus norvegicus [22],Non-toxic
same,Activity,Rattus norvegicus [9],Active
same,mortality at 336 h,[23],80%
same,Activity,Rattus norvegicus [24],Non-toxic
same,mortality at 336 h,[25],60%
same,Activity,Rattus norvegicus [26],Toxic
same,Time,Rattus norvegicus [10],3 h
same,Activity,Rattus norvegicus [27],Non-toxic
same,Activity,Rattus norvegicus [28],Toxic
same,mortality at 336 h,[29],50%
CCCCC(=O)N(Cc1ccc(-c2ccccc2-c2nnn[nH]2)cc1)[C@H](C(=O)O)C(C)C [VALSARTAN],Activity,Rattus norvegicus [1],Non-toxic
same,Activity,Rattus norvegicus [2],Non-toxic
same,Activity,Rattus norvegicus [4],Active
same,Activity,Rattus norvegicus [5],Active
same,inhibition,Rattus norvegicus [6],Dose-dependent effect
same,IC50,[7],2.64 nM
same,Ki,[7],2.22 nM
same,LD50,[11],308 mg/kg
